Assay results: publication PMC8227600 (ACS Central Science, 2021)
Structures can show the parent of a compound that is named as a salt.

Columns and labels:
HT22 cells [1] = assay: Erastin-induced ferroptosis in HT22 cells; type: cell-based, mouse
In short: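 HT22 cells were cotreated with Erastin and test compound, and cell viability was measured. A value was reported as not determined where viability was below 50% at 1.0 μM compound with Erastin.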

NCOA4 = target: T1, NCOA4 (Homo sapiens, UniProt Q13772); assay: Biotin–streptavidin pull-down from HEK-293T lysates; type: binding; details: lysate preincubated with 9a (20 μM) 6 h at 4 °C
T1 sequence (Q13772 1-614): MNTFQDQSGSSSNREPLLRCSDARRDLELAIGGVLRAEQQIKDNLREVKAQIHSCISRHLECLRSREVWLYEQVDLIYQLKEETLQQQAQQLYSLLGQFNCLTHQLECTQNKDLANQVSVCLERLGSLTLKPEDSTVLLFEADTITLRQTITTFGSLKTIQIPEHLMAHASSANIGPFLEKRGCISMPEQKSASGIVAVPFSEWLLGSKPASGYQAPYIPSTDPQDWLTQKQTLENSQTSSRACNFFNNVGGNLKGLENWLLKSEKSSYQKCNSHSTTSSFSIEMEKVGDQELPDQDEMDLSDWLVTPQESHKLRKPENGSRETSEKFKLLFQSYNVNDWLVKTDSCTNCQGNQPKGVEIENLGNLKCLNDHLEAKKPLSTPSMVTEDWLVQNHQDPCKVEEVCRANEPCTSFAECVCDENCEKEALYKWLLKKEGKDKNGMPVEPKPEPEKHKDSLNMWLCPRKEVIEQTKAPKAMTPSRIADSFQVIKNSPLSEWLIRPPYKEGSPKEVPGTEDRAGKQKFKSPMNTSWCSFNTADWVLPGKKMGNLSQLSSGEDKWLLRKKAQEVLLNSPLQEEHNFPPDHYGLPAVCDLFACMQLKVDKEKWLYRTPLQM
In short: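 HEK-293T lysates expressing FTH1-Myc-His and NCOA4-Flag were pretreated with test compound or DMSO for 6 h at 4 °C. They were then incubated overnight at 4 °C with increasing concentrations of a biotinylated probe precoupled to streptavidin magnetic beads. Precipitates were pulled down with the beads and immunoblotted with anti-tag antibodies. Biotin-PEG3-N3 served as the negative-control probe.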

NCOA4^383–522 [2] = target: T2, NCOA4^383–522 (Homo sapiens, UniProt Q13772); assay: Surface plasmon resonance binding to NCOA4^383–522
T2 sequence (Q13772 383-522): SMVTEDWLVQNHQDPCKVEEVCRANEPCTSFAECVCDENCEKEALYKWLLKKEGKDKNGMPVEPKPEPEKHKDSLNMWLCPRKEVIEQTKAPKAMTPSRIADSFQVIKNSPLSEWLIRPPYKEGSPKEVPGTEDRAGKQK

HT-1080 cells [3] = assay: Lipid ROS in HT-1080 cells after GPX4 knockdown; type: cell-based, human; details: 0.5 μM 9a, 36 h
HT22 cells [4] = assay: Intracellular GSH level and GPX4 expression in HT22 cells; type: cell-based, mouse; details: 12 h
HT22 cells [5] = assay: Non-ferroptotic cell death; type: cell-based, mouse
HT22 cells [6] = assay: LC3-II level; type: cell-based, mouse; details: 6 h, Western blotting
ferritin = assay: Ferritin protein level; type: cell-based, mouse; details: 6 h
NCOA4^383–522 [7] = target: T2, NCOA4^383–522; assay: Pull-down of recombinant NCOA4^383–522; type: binding; details: protein preincubated with 9a 1 h
In short: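 Recombinant NCOA4 383–522 or FTH1 protein was pretreated with test compound or DMSO for 1 h. It was then incubated for 1 h with increasing concentrations of a biotinylated probe precoupled to streptavidin magnetic beads. Bead-bound protein was detected by silver staining and Western blotting.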

HT-1080 cells [8] = assay: Ferroptosis induced by Erastin, RSL3, ML210 or GPX4 knockdown in HT-1080 cells; type: cell-based, human
In short: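 HT-1080 cells were transfected for 12 h with scrambled siRNA (si-NC) or GPX4-targeting siRNA. Cells were then treated for 36 h with or without 0.5 μM test compound, 0.5 μM Fer-1 or 20 μM DFO. Viability was read by CCK-8. Values are mean ± SEM of three independent experiments.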

[9] = tested on: MCAO model of ischemic stroke; type: in vivo, rat; details: for infarct volume (TTC staining): rat, in vivo
HT22 cells [10] = assay: Intracellular Fe^2+; type: cell-based, mouse; details: 6 h; for fluorescence intensity of FerroOrange (free Fe^2+): 0.5 μM 9a or 50 μM DFO
In short: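 Live HT22 cells were given 0.5 μM test compound or 50 μM DFO for 6 h, then imaged by confocal microscopy with the Fe2+ probe FerroOrange; nuclei were stained with Hoechst 33342. Lysosomal Fe2+ was scored as FerroOrange signal colocalised with LysoTracker Green per cell, about 100 cells per condition. Three independent experiments, mean ± SEM.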

HT22 cells [11] = assay: Ferroptosis induced by cysteine depletion, BSO or ML210 in HT22 cells; type: cell-based, mouse; details: for cell death from cysteine depletion: cystine-free media 24 h, 0.5 μM 9a, 0.5 μM Fer-1 or 20 μM DFO
PTGS2 mRNA = PTGS2 mRNA expression; type: cell-based, mouse; details: 12 h
HT22 cells [12] = assay: Lipid ROS; type: cell-based, mouse; details: 3 h; for lipid ROS, oxidized BODIPY-C11 fluorescence intensity: 1 μM RSL3, 0.5 μM compound
In short: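 HT22 cells were exposed to 1 μM RSL3 with or without 0.5 μM test compound or 0.5 μM Fer-1 for 3 h. Lipid ROS was detected with BODIPY-C11 (oxidized form, green) by confocal microscopy (Hoechst 33342 nuclei) and by flow cytometry. Cytosolic ROS was measured by flow cytometry with carboxy-H2DCFDA.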

[13] = target: T3, NCOA4^383–522–FTH1 interaction (Homo sapiens, UniProt Q13772); assay: ELISA for NCOA4^383–522–FTH1 protein-protein interaction; type: binding
T3 sequence (Q13772 383-522): T2 sequence (Q13772 383-522)
In short: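 Test compound at the indicated concentrations was preincubated with recombinant NCOA4 383–522. Binding of NCOA4 383–522 to FTH1 was then monitored by ELISA to build a dose–response curve. Values are mean ± SEM of three independent experiments.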

NCOA4–FTH1 interaction = target: T4, NCOA4–FTH1 interaction (Homo sapiens, UniProt Q13772); assay: Coimmunoprecipitation of NCOA4 and FTH1 in cells; type: cell-based
T4 sequence (Q13772 1-614): T1 sequence (Q13772 1-614)

HT22 cells [14] = assay: RSL3-induced ferroptosis in HT22 cells; type: cell-based; details: Mus musculus, HT-22, 24 h, read-out: EC50, inhibition of RSL3-induced death

## CN1CCN(c2ccc3nc(-c4cccc(N5CCc6ccccc6C5)c4)[nH]c3c2)CC1 [4a]
HT22 cells [1]; Mus musculus, HT-22, 24 h
  EC50: 0.5 µM

## Cc1ccc2c(c1)CN(c1cccc(-c3nc4ccc(N5CCN(C)CC5)cc4[nH]3)c1)CC2 [9e]
HT22 cells [1]; Mus musculus, HT-22, 24 h
  EC50: 0.77 µM

## CN1CCN(c2ccc3nc(-c4cccc(N5CCc6cc(F)ccc6C5)c4)[nH]c3c2)CC1 [9a]
NCOA4
  competition of Biotin-14d binding to NCOA4: competitively inhibited
NCOA4^383–522 [2]
  Kd: 7.48 µM
HT-1080 cells [3]
  lipid ROS accumulation induced by knockdown of GPX4: inhibited lipid ROS accumulation
HT22 cells [4]
  intracellular GSH level: did not change
HT22 cells [4]; immunoblot
  GPX4 expression: did not change
HT22 cells [5]; 0.5 μM STS, 24 h
  staurosporine (STS)-induced apoptosis: cannot inhibit
HT22 cells [5]; 2 mM H2O2, 12 h
  hydrogen peroxide (H2O2)-induced necrosis: cannot inhibit
HT22 cells [5]; 12 h
  TNF-α/SM-164/zVAD-fmk-induced necroptosis: cannot inhibit
HT22 cells [6]
  LC3-II level: no ability to induce an increase in the LC3-II level
ferritin; 0.5 μM 9a, qPCR
  mRNA expressions of FTH1 and FTL: did not change
ferritin; Western blotting
  protein level of ferritin: increased in a dose-dependent manner
HT22 cells [1]; Mus musculus, HT-22, 24 h
  EC50: 0.29 µM
NCOA4^383–522 [7]
  competition of Biotin-14d binding to NCOA4^383–522: blocked
HT-1080 cells [8]; inducers 1 μM, 24 h
  ferroptosis induced by Erastin, RSL3, or ML210: inhibited ferroptosis
HT-1080 cells [8]; si-GPX4 12 h, then 0.5 μM 9a 36 h
  ferroptosis induced by knockdown of GPX4: significantly suppressed ferroptosis
[9]; 10 mg/kg i.p.
  4-hydroxynonenal (4-HNE) level in the lesioned hemisphere: reduced
  PTGS2 gene expression in the lesioned hemisphere: significantly decreased
  malondialdehyde (MDA) level in the lesioned hemisphere: reduced
[9]; 10 mg/kg i.p., 24 h after MCAO and reperfusion
  neurological deficits (Longa test): improved neurological deficits
[9]; 10 mg/kg i.p., lesioned hemisphere
  percentage of injured neurons in the cortex (Nissl staining): reduced the percentage of injured neurons in the cortex
[9]
  infarct volume (TTC staining): substantially reduced infarct volume
HT22 cells [10]
  fluorescence intensity of FerroOrange (free Fe^2+): significantly decreased
HT22 cells [10]; 0.5 μM 9a
  Fe^2+ in lysosomes (FerroOrange colocalized with LysoTracker Green): diminished
HT22 cells [11]; 100 μM BSO, 12 h
  BSO-induced ferroptosis: dose-dependently prevented cell death
HT22 cells [11]; ML210 10 μM, 24 h
  ML210-induced ferroptosis: ferroptosis inhibitory behavior similar to those of Fer-1 and DFO
HT22 cells [11]
  cell death from cysteine depletion: significantly reduced the level of cell death
PTGS2 mRNA
  RSL3-induced PTGS2 mRNA expression: dose-dependently inhibited the upregulation of PTGS2 expression
HT22 cells [12]
  lipid ROS, oxidized BODIPY-C11 fluorescence intensity: remarkably decreased
HT22 cells [12]; carboxy-H2DCFDA, flow cytometry
  RSL3-induced cytosolic ROS accumulation: suppressed by 9a in a dose-dependent manner
[13]
  IC50: 3.26 µM
NCOA4–FTH1 interaction; HEK-293T cells, 16 h treatment
  NCOA4–FTH1 interaction, co-IP of FTH1-Myc-His and NCOA4-Flag: substantially impaired
NCOA4–FTH1 interaction; HT-1080 cells, 6 h
  endogenous NCOA4–FTH1 interaction, co-IP: inhibited the endogenous NCOA4 interaction with FTH1

## CCCOc1ccc2c(c1)CCN(c1cccc(-c3nc4ccc(N5CCN(C)CC5)cc4[nH]3)c1)C2 [14b]
HT22 cells [1]; Mus musculus, HT-22, 24 h
  EC50: 0.39 µM

## CC(C)Oc1ccc2c(c1)CCN(c1cccc(-c3nc4ccc(N5CCN(C)CC5)cc4[nH]3)c1)C2 [14c]
HT22 cells [1]; Mus musculus, HT-22, 24 h
  EC50: 0.53 µM

## c1cc(-c2nc3ccc(N4CCCCC4)cc3[nH]2)cc(N2CCc3ccccc3C2)c1 [4c]
HT22 cells [1]; Mus musculus, HT-22, 24 h
  EC50: 1.21 µM

## C#CCOc1ccc2c(c1)CCN(c1cccc(-c3nc4ccc(N5CCN(C)CC5)cc4[nH]3)c1)C2 [14d]
HT22 cells [1]; Mus musculus, HT-22, 24 h
  EC50: 0.88 µM
HT22 cells [14]
  EC50: 0.69 µM

## CCOC(=O)c1ccc(NC2CCCCC2)c(N)c1 [Fer-1, Ferrostatin-1, reference compound]
HT22 cells [1]; 1 μM Erastin, 24 h, CCK-8
  EC50: 0.082 µM
[9]
  infarct volume (TTC staining): substantially reduced infarct volume
HT22 cells [11]
  cell death from cysteine depletion: significantly reduced the level of cell death
HT22 cells [12]
  lipid ROS, oxidized BODIPY-C11 fluorescence intensity: remarkably decreased

## CC(=O)N(O)CCCCCNC(=O)CCC(=O)N(O)CCCCCNC(=O)CCC(=O)N(O)CCCCCN [DFO, Deferoxamine mesylate, reference compound]
HT22 cells [1]; Mus musculus, HT-22, 24 h
  EC50: 5.75 µM
HT22 cells [10]
  fluorescence intensity of FerroOrange (free Fe^2+): significantly decreased
HT22 cells [11]
  cell death from cysteine depletion: significantly reduced the level of cell death

## CC1CCN(c2ccc3nc(-c4cccc(N5CCc6ccccc6C5)c4)[nH]c3c2)CC1 [4b]
HT22 cells [1]; Mus musculus, HT-22, 24 h
  EC50: 0.64 µM

## CCOc1ccc2c(c1)CCN(c1cccc(-c3nc4ccc(N5CCN(C)CC5)cc4[nH]3)c1)C2 [14a]
HT22 cells [1]; Mus musculus, HT-22, 24 h
  EC50: 0.51 µM

## COc1cccc2c1CN(c1cccc(-c3nc4ccc(N5CCN(C)CC5)cc4[nH]3)c1)CC2 [9f]
HT22 cells [1]; Mus musculus, HT-22, 24 h
  EC50: 0.33 µM
